A selection: hits, their analogues and other compounds. The true share with any hit is near 5.2%.
M1 antagonist: M1 muscarinic receptor (rat) antagonism. P08482. CHO-M1 cells, Fluo-4 calcium, ACh EC80 antagonist mode; active compounds read low. B-score at 10 µM. 64,000 compounds, 3.4% hits. AID 628;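 active means calcium fluorescence response, raw or row-and-column corrected B-score, differing from the plate sample mean either way at a set confidence level, mostly lower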
Target sequence (P08482 whole entry, looked up): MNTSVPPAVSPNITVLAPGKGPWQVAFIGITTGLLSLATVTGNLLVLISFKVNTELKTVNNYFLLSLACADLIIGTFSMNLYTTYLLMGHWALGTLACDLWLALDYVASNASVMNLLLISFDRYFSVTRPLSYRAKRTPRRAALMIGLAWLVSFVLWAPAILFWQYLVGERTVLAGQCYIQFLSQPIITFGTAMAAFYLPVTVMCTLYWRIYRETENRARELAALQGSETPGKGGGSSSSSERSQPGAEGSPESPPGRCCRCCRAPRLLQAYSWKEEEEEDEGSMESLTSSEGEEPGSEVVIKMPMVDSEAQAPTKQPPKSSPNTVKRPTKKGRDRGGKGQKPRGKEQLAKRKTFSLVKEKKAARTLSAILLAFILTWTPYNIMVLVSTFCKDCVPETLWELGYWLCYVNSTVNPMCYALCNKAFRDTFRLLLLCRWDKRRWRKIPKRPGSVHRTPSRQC
M1 agonist: agonists of M1 muscarinic receptor. B-score at 10 µM. 64,000 compounds, 3% hits. CHO-M1 cells, Fluo-4 calcium fluorescence, agonist mode; active compounds read high. AID 626;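 active means fluorescence rise, raw or as B-score row- and column-corrected plate score, outside the 99.7% band of its plate's samples, either direction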
AP ELISA ortho: alternative pathway complement inhibition, orthogonal assay. Human serum alternative complement pathway, LPS-coated ELISA, C3 deposition; tested in compound mixtures. inhibition, % at 5 µM. 62,000 compounds, 0.08% hits;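 active means inhibition above 30% in each of the two pooled mixtures holding the compound, so the lower value exceeds 30%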;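 further: 0% = serum in Mg-EGTA without compound and 100% = EDTA serum blank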
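Assay system: human serum alternative complement pathway, C3 deposition on LPS-coated wells; Dosing: 5 µM per compound in ten-compound mixtures; Detection: Anti-C3 ELISA, OD 450 nm; Buffer or medium: Mg2+-EGTA GVB++ buffer containing human serum at 1:15 dilution; Timing: 1 h at 37 °C; Replication: two different pools per compound.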
WNV NS2B-NS3 inh: inhibitors of West Nile virus NS2B-NS3 protease; z-score (no concentration beside the values); WNV NS2B-NS3 protease, fluorogenic substrate Ex360/Em465; active compounds read low; 65,000 compounds, 0.18% hits; in the data active means z-score below about -3
tolC growth inh: growth inhibitors of E. coli BW25113 tolC mutant | OD615 | growth inhibition, % at 10 µM (by protocol) | 65,000 compounds, 2.2% hits;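 active means growth inhibition at or above a cutoff equal to the mean over every tested compound plus 3 SD, cut at about 60% in these data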;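 further: growth measured after 20 h incubation at 37 °C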
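Doses: one dose of 10 µM final / Material: E. coli BW25113 ΔtolC::kan, tolC deletion mutant strain / Buffer or medium: LB with kanamycin 50 µg/mL / Evaluation: percent growth inhibition / Detection: optical density read at 615 nm / Incubation: 37 °C, 20 h exposure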
E coli WT exp: E. coli BW25113 growth inhibition, expanded screen | OD600 absorbance | growth inhibition, % at 100 µM | 98,000 compounds, 0.15% hits;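 active means growth inhibition above about 50% at one test dose, limit read from the data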;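 further: growth measured after 20 h incubation at 37 °C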
Starred values were filed as active, the others as inactive.

Results for Cc1oc(C(C)(C)C)cc1C(=O)Nc1ccc2c(c1)OCCO2 ?
M1 antagonist: -0.84; M1 agonist: 0.38; AP ELISA ortho: 5; WNV NS2B-NS3 inh: -0.79; tolC growth inh: 80*; E coli WT exp: 1

What do the screens show for `CC(C)CCN1CC(C(=O)NCc2ccc(F)cc2)CC1=O` (stereo not given)?
M1 antagonist: 0.061; M1 agonist: -0.47; AP ELISA ortho: 19; WNV NS2B-NS3 inh: -4*; tolC growth inh: -5; E coli WT exp: 6

How did CCOc1ccc2nc(NS(=O)(=O)Cc3ccccc3)sc2c1 do in these assays?
E coli WT exp: -2

Results for CCSc1oc(-c2ccccc2)nc1S(=O)(=O)c1ccccc1 ?
M1 antagonist: 0.1; M1 agonist: 0.053; AP ELISA ortho: 10; WNV NS2B-NS3 inh: -0.73; tolC growth inh: 69*; E coli WT exp: -1

What do the screens show for `CCOCCCN1CC(C(=O)NCCc2ccccc2)CC1=O` (stereo not given)?
M1 antagonist: 2.2*; M1 agonist: 0.29; AP ELISA ortho: 24; WNV NS2B-NS3 inh: -1.3; tolC growth inh: -12; E coli WT exp: -8

How did CCOC(=O)c1c(NC(=O)CN(CC)CC)sc2c1CCC2 do in these assays?
M1 antagonist: -0.52; M1 agonist: -0.071; AP ELISA ortho: 6; WNV NS2B-NS3 inh: -0.3; tolC growth inh: 100*; E coli WT exp: 4

What do the screens show for `COCCN1CSC(=S)N(Cc2ccco2)C1`?
M1 antagonist: 0.88; M1 agonist: -0.0063; AP ELISA ortho: -8; WNV NS2B-NS3 inh: 0.69; tolC growth inh: 17; E coli WT exp: 62*

Results for Cc1cnc(C(=O)Nc2nccs2)cn1 ?
E coli WT exp: 3

What do the screens show for `Cc1cccc(NC(=O)CSc2nnc(-c3cc(C)n(-c4ccccc4)c3C)o2)c1C`?
M1 antagonist: 0.0061; M1 agonist: 0.075; AP ELISA ortho: -4; WNV NS2B-NS3 inh: -0.08; tolC growth inh: 63*; E coli WT exp: -26

What do the screens show for `Brc1ccc(CSc2nnc(-c3ccccn3)n2Cc2ccco2)cc1`?
M1 antagonist: -1.7; M1 agonist: 0.59; AP ELISA ortho: -2; WNV NS2B-NS3 inh: -0.01; tolC growth inh: 98*; E coli WT exp: -10

How did CCN1CCN(C(c2ccccc2)c2nnnn2CCc2ccc(OC)c(OC)c2)CC1 (stereo not given) do in these assays?
M1 antagonist: 0.013; M1 agonist: -0.49; AP ELISA ortho: -4; WNV NS2B-NS3 inh: -0.18; tolC growth inh: -22; E coli WT exp: 7

What do the screens show for `CCOC(=O)CCc1nc2ccccc2[nH]c1=O`?
M1 antagonist: 0.063; M1 agonist: 0; AP ELISA ortho: -21; WNV NS2B-NS3 inh: 0.54; tolC growth inh: -4; E coli WT exp: 1

What do the screens show for `O=C(c1ccco1)N1CCN(c2ncnc3c2[nH]c2ccccc23)CC1`?
M1 antagonist: -0.72; M1 agonist: 6; WNV NS2B-NS3 inh: 0.34; tolC growth inh: 6; E coli WT exp: 1

Results for COc1cccc(-c2nc(N3CCC(C)CC3)c3ccccc3n2)c1O ?
M1 antagonist: 2.2*; M1 agonist: -0.62; WNV NS2B-NS3 inh: 0.22; tolC growth inh: 13; E coli WT exp: -8

How did O=C1c2[nH]nc(-c3ccccc3O)c2C(c2ccccc2)N1Cc1ccco1 (stereo not given) do in these assays?
AP ELISA ortho: -3; WNV NS2B-NS3 inh: 1.1; tolC growth inh: 98*; E coli WT exp: 6

How did Cc1cc(C)nc(-n2nc(C)c(C3(O)C(=O)Nc4ccccc43)c2N)n1 (stereo not given) do in these assays?
M1 antagonist: 0.079; M1 agonist: 0.11; AP ELISA ortho: -6; WNV NS2B-NS3 inh: -0.45; tolC growth inh: 6; E coli WT exp: -13

How did CCN=C(NCC)SC1CC(=O)N(c2cccc(OC)c2)C1=O (stereo not given) do in these assays?
M1 antagonist: -0.51; M1 agonist: 2.2; AP ELISA ortho: 12; WNV NS2B-NS3 inh: -0.88; tolC growth inh: 8; E coli WT exp: -2

What do the screens show for `COC(=O)c1sc(N2C(=O)C(O)=C(C(=O)c3ccc(C)o3)C2c2ccc(F)cc2)nc1C` (stereo not given)?
M1 antagonist: 0.053; M1 agonist: -0.42; AP ELISA ortho: 6; WNV NS2B-NS3 inh: -0.88; tolC growth inh: 65*; E coli WT exp: -8

Results for CN1/C(=C/C(=O)c2cccs2)Sc2ccccc21 ?
E coli WT exp: -9

How did CCOC(=O)c1cn(CC)c2cc(N3CCSCC3)c(F)cc2c1=O do in these assays?
M1 antagonist: -0.31; M1 agonist: 0.11; AP ELISA ortho: 9; WNV NS2B-NS3 inh: -0.59; tolC growth inh: 100*; E coli WT exp: 32

What do the screens show for `CC(=O)N1CCc2cc(S(=O)(=O)NCCN3CCC(C)CC3)ccc21`?
M1 antagonist: 0.18; M1 agonist: -0.3; AP ELISA ortho: 14; WNV NS2B-NS3 inh: -0.57; tolC growth inh: -5; E coli WT exp: 4

What do the screens show for `CC1(C)C(=O)OC(c2c(F)c(F)c(F)c(F)c2F)C2(CCCCC2)C1=O` (stereo not given)?
M1 antagonist: 0.74; M1 agonist: 0; AP ELISA ortho: 8; WNV NS2B-NS3 inh: 1.5; tolC growth inh: -6; E coli WT exp: -1

How did O=C(O)Cn1nnnc1-c1ccc(F)cc1 do in these assays?
M1 antagonist: 1.7; M1 agonist: -2*; AP ELISA ortho: 6; WNV NS2B-NS3 inh: -2.1; tolC growth inh: -14; E coli WT exp: -5

Results for COc1ccccc1N(CC(=O)NC1CCCC1)C(=O)CCC(=O)Nc1cc(C)on1 ?
M1 antagonist: -0.68; M1 agonist: -0.8; AP ELISA ortho: -16; WNV NS2B-NS3 inh: -0.47; tolC growth inh: 11; E coli WT exp: 7

How did O=C(OC1CCCCC1)c1ccc2c(c1)C1C=CCC1C(C(=O)O)N2 (stereo not given) do in these assays?
M1 antagonist: -0.52; M1 agonist: -1.1; AP ELISA ortho: -5; WNV NS2B-NS3 inh: -5.6*; tolC growth inh: 3; E coli WT exp: -25

What do the screens show for `COc1ccc(-c2[nH]ncc2-c2ccc3c(c2)OCCO3)c(O)c1`?
M1 antagonist: 0.64; M1 agonist: 0.037; AP ELISA ortho: 7; WNV NS2B-NS3 inh: 0.63; tolC growth inh: 98*; E coli WT exp: 3

How did c1ccc2nc(N3CCOCC3)c(N3CCOCC3)nc2c1 do in these assays?
M1 antagonist: 0.48; M1 agonist: -0.65; WNV NS2B-NS3 inh: -0.13; tolC growth inh: -8; E coli WT exp: -6

What do the screens show for `CC1(C)CC2CC(C)(CN2C(=O)c2cc(-c3ccccc3O)on2)C1` (stereo not given)?
M1 antagonist: 1.4; M1 agonist: -1.1; AP ELISA ortho: 13; WNV NS2B-NS3 inh: -0.55; tolC growth inh: 95*; E coli WT exp: -10

Results for Cc1cc(NC(=O)CCNS(=O)(=O)c2cc(Br)cnc2N)ccc1Br ?
E coli WT exp: 0

What do the screens show for `CCC(C)(C)C1CCC(=NNC(=O)c2ccoc2C)CC1` (stereo not given)?
E coli WT exp: 7

How did Clc1ccc(C(c2nnnn2C2CCCCC2)N(Cc2cccnc2)Cc2ccco2)cc1 (stereo not given) do in these assays?
AP ELISA ortho: 3; WNV NS2B-NS3 inh: -1.2; tolC growth inh: 69*
